Measurements taken from ChEMBL document CHEMBL4219146, “Synthesis and Pharmacological Evaluation of Heterocyclic Carboxamides: Positive Allosteric Modulators of the M1 Muscarinic Acetylcholine Receptor with Weak Agonist Activity and Diverse Modulatory Profiles” (J Med Chem, 2018).
Calls of active or inactive are those of the source. No cut-off for these calls is given here.

Experiments:
[1] = molecular target: T1, Muscarinic acetylcholine receptor M1 (Homo sapiens) (UniProt P11229); test: Intrinsic activity at human muscarinic acetylcholine receptor M1 expressed in flpIn-CHO cells assessed as induction of IP1 accumulation at 10 uM after 1 hr by HTRF assay relative to control; format: functional, cell-based
T1 sequence (whole entry): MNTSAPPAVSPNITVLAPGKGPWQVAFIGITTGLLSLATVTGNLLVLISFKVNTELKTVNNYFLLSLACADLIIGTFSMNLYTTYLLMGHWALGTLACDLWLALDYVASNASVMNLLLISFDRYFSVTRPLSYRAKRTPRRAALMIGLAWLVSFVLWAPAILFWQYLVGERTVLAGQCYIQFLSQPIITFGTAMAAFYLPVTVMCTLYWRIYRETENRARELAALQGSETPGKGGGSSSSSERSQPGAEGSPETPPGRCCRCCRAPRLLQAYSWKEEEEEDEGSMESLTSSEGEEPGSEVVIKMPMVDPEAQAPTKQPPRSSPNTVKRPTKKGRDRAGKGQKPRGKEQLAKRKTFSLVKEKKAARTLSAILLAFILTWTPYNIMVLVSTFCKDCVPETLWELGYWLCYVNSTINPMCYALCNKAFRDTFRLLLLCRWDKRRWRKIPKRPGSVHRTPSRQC
Outline: (§1)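 FlpIn CHO-hM1 cells, 25,000/well, seeded overnight, then preincubated 1 h at 37 °C in HEPES stimulation buffer with 50 mM LiCl, pH 7.4. ACh concentration-response curves run ± 10 µM modulator for 1 h at 37 °C. IP1 read by HTRF (665/620 nm) from lysates, interpolated from a standard curve and normalized to the ACh maximum. ∆pEC50 and ∆baseline taken versus ACh alone. ≥3 experiments, in duplicate.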

[2] = molecular target: T1, Muscarinic acetylcholine receptor M1 (Homo sapiens); test: Positive allosteric modulation of human muscarinic acetylcholine receptor M1 expressed in flpIn-CHO cells assessed as potentiation of acetylcholine-mediated IP1 accumulation at 10 uM measured after 1 hr by based HTRF assay relative to control; format: functional, cell-based; outline: as §1
[3] = molecular target: T1, Muscarinic acetylcholine receptor M1 (Homo sapiens); test: Displacement of [3H]-NMS from human muscarinic acetylcholine receptor M1 expressed in flpIn-CHO cell membranes after 5 hrs in presence of acetylcholine at EC20 by liquid scintillation counting
Outline: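 Whole-cell binding in FlpIn CHO-hM1 cells, 50,000/well, plated overnight and PBS-washed. Modulator titrated with a fixed EC20 ACh plus 0.2 nM [3H]NMS for 5 h at room temperature in HEPES/NaCl/MgCl2 buffer, pH 7.4. 100 µM atropine defined nonspecific binding. Cells washed with ice-cold saline and counted by scintillation. Data fitted to the allosteric ternary complex model.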

[4] = molecular target: T2, Muscarinic acetylcholine receptor M1 (Homo sapiens, UniProt P11229); test: Allosteric agonist at human muscarinic acetylcholine receptor M1 expressed in CHO cells assessed as induction of calcium mobilization after 2.5 mins by Fluo-4AM-based FLIPR assay; format: functional, cell-based
T2 sequence (P11229 whole entry): T1 sequence (whole entry)

[5] = molecular target: T2, Muscarinic acetylcholine receptor M1; test: Positive allosteric modulation of human muscarinic acetylcholine receptor M1 expressed in CHO cells assessed as potentiation of acetylcholine-induced calcium mobilization preincubated for 2.5 mins followed by acetylcholine addition measured after 1 min by Fluo-4AM-based FLIPR assay; format: functional, cell-based
[6] = molecular target: T1, Muscarinic acetylcholine receptor M1 (Homo sapiens); test: Displacement of [3H]-NMS from human muscarinic acetylcholine receptor M1 […] after 5 hrs by liquid scintillation counting
[7] = molecular target: T1, Muscarinic acetylcholine receptor M1 (Homo sapiens); test: Allosteric agonist at human muscarinic acetylcholine receptor M1 expressed in CHO-NFAT cells assessed as induction of calcium mobilization after 4 mins by Fluo-4AM-based FLIPR assay; format: functional, cell-based

Row | SMILES | Intrinsic activity [1] | Activity [2] | further results
1 | Cn1cc(-c2ccc(Cn3cc(C(=O)N[C@H]4CCCO[C@@H]4O)c4ncccc43)cc2)cn1 | Active |  | 
2 | Cn1cc(-c2ccc(Cn3cc(C(=O)NC4CCNCC4)c4ncccc43)cc2)cn1 | Active |  | 
3 | CNC(=O)c1cn(Cc2ccc(-c3cnn(C)c3)cc2)c2cccnc12 |  | Active | 
4 | Cn1cc(-c2ccc(Cn3cc(C(=O)N[C@H]4CC[C@H](O)CC4)c4ncccc43)cc2)cn1 | Active |  | 
5 | Cn1cc(-c2ccc(Cn3cc(C(=O)N4CCCCC4)c4ncccc43)cc2)cn1 | inactive | inactive | 
6 | Cn1cc(-c2ccc(Cn3cc(C(=O)Nc4ccccc4O)c4ncccc43)cc2)cn1 | 14% | inactive | 
7 | CCN(CC)C(=O)c1cn(Cc2ccc(-c3cnn(C)c3)cc2)c2cccnc12 | 0 |  | pKb [3]: 4.43
8 | Cn1cc(-c2ccc(Cn3cc(C(=O)NC4CCC(=O)CC4)c4ncccc43)cc2)cn1 | Active |  | 
9 | Cn1cc(-c2ccc(Cn3cc(C(=O)N4CCCC4)c4ncccc43)cc2)cn1 | inactive | Active | 
10 | CN(C(=O)c1cn(Cc2ccc(-c3cnn(C)c3)cc2)c2cccnc12)C1CCCCC1 | 0.57 |  | pKb [3]: 4.91; log(IA) [1]: -0.24
11 | O=C(O)c1ccc(Cn2cc(C(=O)N[C@H]3CCCC[C@@H]3O)c3ncccc32)cc1 | 2.88 |  | pKb [3]: 4.63; log(IA) [1]: 0.46
12 | Cn1cc(-c2ccc(Cn3cc(C(=O)N[C@@H]4CCCC[C@H]4O)c4c(F)cc(F)cc43)cn2)cn1 |  |  | EC50 [4]: 4.8 µM; EC50 [5]: 210 nM
13 | Cn1cc(-c2ccc(Cn3cc(C(=O)N4CCN(C(=O)OC(C)(C)C)CC4)c4ncccc43)cc2)cn1 |  | inactive | 
14 | Cn1cc(-c2ccc(Cn3cc(C(=O)N4CCNCC4)c4ncccc43)cc2)cn1 | Active |  | 
15 | Cn1cc(-c2ccc(Cn3cc(C(=O)N[C@H]4CCCC[C@@H]4O)c4c(Cl)cccc43)cc2)cn1 | Active | Active | 
16 | CCNC(=O)c1cn(Cc2ccc(-c3cnn(C)c3)cc2)c2cccnc12 | 3.63 |  | pKb [3]: 4.61; log(IA) [1]: 0.56

Row | SMILES | Intrinsic activity [1] | Activity [2] | further results
17 | Cn1cc(-c2ccc(Cn3cc(C(=O)N[C@H]4CCCC[C@@H]4O)c4c(F)cccc43)cc2)cn1 | Active | Active | 
18 | COc1ccc(Cn2cc(C(=O)O)c(=O)c3ccccc32)cc1 |  |  | pKb [6]: 5.48; Intrinsic activity [7]: 2.09; log(IA) [7]: 0.32
19 | Cn1cc(-c2ccc(Cn3cc(C(=O)N[C@H]4CCCC[C@@H]4O)c4ncccc43)cc2)cn1 | 22.9 | Active | pKb [6]: 5.92; log(IA) [1]: 1.36
20 | Cn1cc(-c2ccc(Cn3ccc(C(=O)N[C@H]4CCCC[C@@H]4O)c3)cc2)cn1 | 3.31 |  | fold change (FC) [2]: 7; pKb [3]: 4.19; log(IA) [1]: 0.52
21 | Cn1cc(-c2ccc(Cn3cc(C(=O)NC4CCCCC4)c4ncccc43)cc2)cn1 | Active |  | 
22 | Cn1cc(-c2ccc(Cn3cc(C(=O)N[C@H]4CCC[C@@H]4O)c4ncccc43)cc2)cn1 | Active |  | 
23 | Cn1cc(-c2ccc(Cn3cc(C(=O)N[C@H]4CCOC[C@@H]4O)c4ncccc43)cc2)cn1 | Active |  | 
24 | Cc1cnc(C(=O)N[C@@H]2CCOC[C@H]2O)cc1Cc1ccc(-c2cscn2)cc1 |  |  | pKb [6]: 6.2
25 | Cn1cc(-c2ccc(Cn3cc(C(=O)N[C@H]4CCCC[C@@H]4N)c4ncccc43)cc2)cn1 |  | Active | 
26 | Cn1cc(-c2ccc(Cn3cc(C(=O)Nc4ccccc4)c4ncccc43)cc2)cn1 | 73% |  | 
27 | CN(C)C(=O)c1cn(Cc2ccc(-c3cnn(C)c3)cc2)c2cccnc12 | inactive | Active | 
28 | Cn1cc(-c2ccc(Cn3cc(C(=O)NC4CCOCC4)c4ncccc43)cc2)cn1 | Active |  | 
29 | Cn1cc(-c2ccc(Cn3cc(C(=O)N[C@H]4CCCC[C@@H]4O)c4ccccc43)cc2)cn1 | Active | Active | 
30 | Cn1cc(-c2ccc(Cn3cc(C(N)=O)c4ncccc43)cc2)cn1 |  | Active | 
31 | Cn1cc(-c2ccc(Cn3nc(C(=O)N[C@H]4CCCC[C@@H]4O)c4ccccc43)cc2)cn1 | Active | Active | 
